Hits are enriched below; roughly 2.8% of the tested compounds scored in any of these assays.
SIRT5 inh: inhibitors of human sirtuin-5 desuccinylase; Q9NXA8; Purified SirT5, succinyl-peptide AMC, trypsin-coupled fluorescence; inhibition, % at 15 µM; actives 1.1% (n = 330,000); AID 652115; in the data active = inhibition above about 15%; inconclusive = no clear call, values can overlap the other calls
Target sequence (Q9NXA8 whole entry, looked up): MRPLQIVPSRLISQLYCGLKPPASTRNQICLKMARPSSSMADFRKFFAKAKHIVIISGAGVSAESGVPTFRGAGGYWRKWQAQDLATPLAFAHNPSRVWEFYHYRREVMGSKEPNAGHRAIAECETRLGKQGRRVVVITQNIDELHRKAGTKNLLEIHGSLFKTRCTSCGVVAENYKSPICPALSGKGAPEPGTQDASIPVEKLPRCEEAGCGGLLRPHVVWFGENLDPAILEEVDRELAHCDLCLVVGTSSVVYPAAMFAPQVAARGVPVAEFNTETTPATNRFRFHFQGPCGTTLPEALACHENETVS
E-sel inducer: E-selectin induction on HUVECs | HUVEC E-selectin immunofluorescence imaging; normalized: neutral wells 0, TNF-alpha wells 100 | activation, % at 7.58 µM | AID 686992 | actives 0.37% (n = 260,000) | P16581;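 active = mean E-selectin-positive cell signal at least 10% of the positive control, reached in at least 60% of replicates, without over 20% cell loss; inconclusive = no rule given, readout overlaps actives, possibly toxicity-flagged; inactive = the rest, including those meeting only one limit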
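Test system – human umbilical vein endothelial cells (HUVEC), E-selectin induction · Input – 3,000 HUVEC seeded per well · Buffer or medium – EGM-2, gelatin · Compound dosing – single-point compound dose · Detection – immunofluorescence imaging · Measure – percent E-selectin-positive cells · Controls – TNF-alpha high, DMSO low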
DENV2 CPE: protects cells from dengue virus 2 cytopathic effect; DENV2-infected cells, cytopathic effect rescue, plate reader; CPE inhibition, % at 9.99 µM; actives 1.7% (n = 350,000); AID 651640; in the data active = CPE inhibition above about 20%, passing the limit was not always enough; inconclusive = no clear call, values can overlap the other calls; tested in BHK-21 cells;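 note: 0% = median of neutral control wells and 100% = median of positive control wells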
The depositor's hits bear a star; u = inconclusive; x = no result shown; ! = repeats disagree.

SMILES	SIRT5 inh	E-sel inducer	DENV2 CPE
CCNc1ccc(C(=O)Nc2ccc3nc(C)sc3c2)cc1[N+](=O)[O-]	0.1	x	33.4*
O=C(CSc1nc2ccsc2c(=O)n1CC1CCC(C(=O)O)CC1)c1ccc(F)cc1 (stereo unspecified)	-0.1	0.5	9.9
O=C(NCCc1ccncc1)[C@@H]1[C@@H](CO)[C@@H]2Cn3c(ccc(-c4ccncc4)c3=O)[C@@H]2N1C(=O)C1CC1	-60.3	-0.5	-3.8
C[C@@H]1CN([C@@H](C)CO)C(=O)c2cc(NC(=O)C3CCCCC3)ccc2O[C@H]1CN(C)C(=O)Nc1ccc(F)cc1	10.8	-2.5	2.0
CC(C)(OC(=O)c1ccc(C#N)cc1)c1cc2ccccc2c(=O)o1	x	-0.1	36.7*
O=S(=O)(Nc1cccc(-n2cnnn2)c1)c1cccc(Cl)c1	3.0	x	59.3*
C[C@@H]1CN([C@@H](C)CO)C(=O)Cc2cc(NC(=O)Nc3ccccc3)ccc2O[C@H]1CN(C)C	x	-5.5	-6.8
CC(=O)Nc1ccc(NC(=O)C(C)n2nc(C)c([N+](=O)[O-])c2C)cc1 (stereo unspecified)	27.5*	-0.8	-4.6
C[C@@H]1CN([C@@H](C)CO)C(=O)c2cc(-c3cccnc3)cnc2O[C@H]1CN(C)C(=O)C1CCOCC1	0.3	0.0	5.8
CCC1=C(OC(=O)N(CC)CC)N2C(=O)OC(=NCCOC)[C@]2(Cc2ccccc2)[C@H]2C1=CC[C@H]1C(=O)N(CC)C(=O)[C@H]12	x	0.5	21.1*
O=C(N[C@H]1CC[C@@H](CCNS(=O)(=O)c2cccc(Cl)c2)O[C@H]1CO)c1ccncc1	5.2	-0.1	-3.9
C[C@H](CO)N1C[C@H](C)[C@H](CN(C)C(=O)Nc2cccc3ccccc23)Oc2ccc(NC(=O)Nc3cccc4ccccc34)cc2CC1=O	-2.8	0.6	-4.9
CO[C@@H]1CN(C)C(=O)c2ccc(NC(=O)c3ccc4c(c3)OCO4)cc2OC[C@H](C)N(CC2CC2)C[C@@H]1C	x	0.1	-8.3
C[C@@H]1CN([C@H](C)CO)C(=O)c2cccc(NS(=O)(=O)c3ccc(F)cc3)c2O[C@H]1CN(C)CC1CCCCC1	-1.1	0.5	-3.3
COCCNC(=O)C[C@@H]1CC[C@H]2[C@H](COc3ccc(NC(=O)Nc4cccc(F)c4)cc3C(=O)N2C)O1	23.1*	0.1	2.6
C[C@H]1CN([C@@H](C)CO)C(=O)c2cc(C#Cc3cccc(F)c3)cnc2O[C@@H]1CN(C)CC1CCCC1	22.8*	x	15.5
COc1ccc(C(=O)COC(=O)CCN=C2NS(=O)(=O)c3ccccc32)c(OC)c1	4.0	x	82.5*
CCC(=O)Nc1ccc2c(c1)C(=O)N(C)[C@H]1CC[C@H](CC(=O)NCCc3ccccc3)O[C@@H]1CO2	2.5	0.1	-12.2
CO[C@@H]1CN(C)C(=O)c2cc(NC(=O)c3ccc(F)cc3)ccc2OC[C@@H](C)N(C(=O)c2ccc(F)cc2)C[C@@H]1C	-0.2	-0.2	-1.7
CCc1nn(CCCC(=O)N2CCC(C)CC2)c(=O)c2cc3occc3n12	0.6	x	5.8
CNC[C@@H]1Oc2ncc(-c3ccccc3C)cc2C(=O)N([C@H](C)CO)C[C@H]1C	-0.7	0.9	7.6
COc1ccc(NC(=O)Nc2ccc3c(c2)CC(=O)N([C@@H](C)CO)C[C@@H](C)[C@@H](CN(C)S(=O)(=O)c2ccc(C)cc2)O3)cc1	1.2	0.6	-10.1
CC(C)CC1NC(=O)c2ccccc2-n2c1nc1ccccc1c2=O (stereo unspecified)	2.0	0.0	39.7*
C[C@@H]1CN([C@@H](C)CO)C(=O)Cc2cc(NS(=O)(=O)c3ccc(Cl)cc3)ccc2O[C@H]1CN(C)S(=O)(=O)c1ccc(F)cc1	2.7	-0.4	-6.5
O=C(Nc1ccccc1C(=O)O)c1cccc(NC(=O)c2ccccc2Br)c1	1.1	x	3.9
SMILES	SIRT5 inh	E-sel inducer	DENV2 CPE
CN1C(=O)c2cc(NC(=O)c3cccc(F)c3)ccc2OC[C@H]2O[C@H](CC(=O)N3CCc4ccccc4C3)CC[C@@H]21	-2.4	0.1	78.0*
CN(C)c1ccc(/C=N\Nc2ccccn2)cc1	-0.5	x	-9.8
CC(C)NC(=O)N(C)C[C@H]1Oc2c(NC(=O)Nc3cccc4ccccc34)cccc2C(=O)N([C@H](C)CO)C[C@H]1C	-5.4	0.1	14.0
CC[C@@H]1[C@H]2CCCC(=O)N3CC[C@@H](C[C@@H]1OC(=O)NCc1ccccc1)[C@@H]23	-2.5	-0.1	-1.9
COc1ccc(NC(=O)Nc2ccc3c(c2)CC(=O)N([C@H](C)CO)C[C@H](C)[C@@H](CN(C)S(=O)(=O)c2ccc(C)cc2)O3)cc1	15.1*	1.2	-0.8
CCc1cnc(N2[C@H](C#N)[C@@H](c3ccccc3)[C@@H]2CO)s1	2.8	3.4	1.8
C[C@@H]1CN([C@H](C)CO)C(=O)c2cc(NC(=O)CCC(F)(F)F)ccc2O[C@@H](C)CCCCO[C@@H]1CN(C)S(=O)(=O)c1cn(C)cn1	-0.2	-0.2	4.6
O=C(N[C@@H]1CC[C@@H](CCNC(=O)C2CCCCC2)O[C@H]1CO)c1ccncc1	1.7	0.8	17.6
C[C@H](NC(=O)[C@@H]1[C@@H](CO)[C@@H]2Cn3c(ccc(-c4cccnc4)c3=O)[C@@H]2N1C)c1ccccc1	-0.4	-0.1	-2.2
COc1ccc(C2=Nn3c(nnc3-c3ccccc3Cl)SC2)cc1OCC1CC1	x	-0.1	32.4*
C[C@@H]1CN([C@H](C)CO)C(=O)c2cc(C#Cc3ccccn3)cnc2O[C@H]1CN(C)Cc1ccncc1	1.1	1.1	-5.1
COc1ccc(CNC(=O)CCn2ccc3cc(S(=O)(=O)N4CCCC4)ccc32)cc1	33.6*	0.2	5.9
CCOC(=O)C(NC(=O)CC)(Nc1ccc(S(=O)(=O)Nc2onc(C)c2C)cc1)C(F)(F)F (stereo unspecified)	1.0	x	x
CCCCCCCC1c2c(c(C)c(C)oc2=O)Oc2c(C)c(C)oc(=O)c21	x	-0.1	89.5*
C[C@@H]1CCCCO[C@@H](CN(C)CC2CCCCC2)[C@H](C)CN([C@H](C)CO)C(=O)c2cc(NC(=O)CCC(F)(F)F)ccc2O1	x	0.5	x
COCC(=O)N[C@@H]1C=C[C@H](CC(=O)NCc2ccc(Cl)cc2)O[C@H]1CO	-4.6	-0.5	-1.9
C[C@@H]1CN([C@@H](C)CO)C(=O)Cc2cc(NC(=O)Nc3ccc(C(F)(F)F)cc3)ccc2O[C@H]1CN(C)Cc1ccc2c(c1)OCO2	0.2	-0.2	-17.2
CC(C)Oc1ccc(C(=O)OC(C)C(=O)NC2CCCCC2C)cc1 (stereo unspecified)	-2.7	0.1	-3.7
COc1ccc(C#Cc2cnc3c(c2)C(=O)N([C@@H](C)CO)C[C@H](C)[C@H](CN(C)CC2CCCC2)O3)cc1	3.6	1.5	37.0*
Cc1cc(C(=O)Nc2cccc3c2O[C@H](CN(C)C(=O)NC2CCCCC2)[C@@H](C)CN([C@H](C)CO)C3=O)n(C)n1	1.2	-2.8	37.3*
CCOC(=O)[C@H](O)[C@@H](O)c1cccc([C@H](O)[C@@H](O)C(=O)OCC)c1	x	0.0	41.3*
